# PostGolgi ctrl: growth inhibition of yeast control strain, primary screen, counter-screen for post-Golgi transport modulator project; efflux-deficient yeast background strain, growth absorbance A615, 16 h; inhibition, % at 10 µM; 5% of 98,000 active; AID 738, 2007
# Ecoli WT expand: growth inhibitors of wild-type E. coli, primary screen, strain BW25113, expanded library, OD600 | 0.15% of 98,000 active | growth inhibition, % at 100 µM | OD600 absorbance;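 active = growth inhibition above about 50% at one test dose, limit read from the data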;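 note: growth measured after 20 h incubation at 37 °C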
# PostGolgi yeast: phenotypic screen on post-Golgi transport, primary screen; post-Golgi transport phenotypic cell assay; inhibition, % at 10 µM; 0.9% of 98,000 active; AID 739, 2007;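 note: yeast cells grown in 1536-well plates; yeast grown about 18 h at 30C before absorbance read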
# EphB4 antag: EphB4-ephrin-B2 interaction antagonists, primary screen, biochemical, TNYL-RAW peptide probe, fluorescence polarization; Ephrin type-B receptor 4 (Homo sapiens), P54760; EphB4 LBD / TNYL-RAW-Alexa532 peptide; inhibition, % at 7 µM; 0.15% of 97,000 active;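 active = inhibition above the screen-wide mean inhibition plus 3 SD, cut at about 15% in these data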;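 note: 0% = DMSO wells and 100% = excess unlabeled TNYL-RAW peptide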
# Target sequence (P54760 whole entry, looked up, the tested form may be a part): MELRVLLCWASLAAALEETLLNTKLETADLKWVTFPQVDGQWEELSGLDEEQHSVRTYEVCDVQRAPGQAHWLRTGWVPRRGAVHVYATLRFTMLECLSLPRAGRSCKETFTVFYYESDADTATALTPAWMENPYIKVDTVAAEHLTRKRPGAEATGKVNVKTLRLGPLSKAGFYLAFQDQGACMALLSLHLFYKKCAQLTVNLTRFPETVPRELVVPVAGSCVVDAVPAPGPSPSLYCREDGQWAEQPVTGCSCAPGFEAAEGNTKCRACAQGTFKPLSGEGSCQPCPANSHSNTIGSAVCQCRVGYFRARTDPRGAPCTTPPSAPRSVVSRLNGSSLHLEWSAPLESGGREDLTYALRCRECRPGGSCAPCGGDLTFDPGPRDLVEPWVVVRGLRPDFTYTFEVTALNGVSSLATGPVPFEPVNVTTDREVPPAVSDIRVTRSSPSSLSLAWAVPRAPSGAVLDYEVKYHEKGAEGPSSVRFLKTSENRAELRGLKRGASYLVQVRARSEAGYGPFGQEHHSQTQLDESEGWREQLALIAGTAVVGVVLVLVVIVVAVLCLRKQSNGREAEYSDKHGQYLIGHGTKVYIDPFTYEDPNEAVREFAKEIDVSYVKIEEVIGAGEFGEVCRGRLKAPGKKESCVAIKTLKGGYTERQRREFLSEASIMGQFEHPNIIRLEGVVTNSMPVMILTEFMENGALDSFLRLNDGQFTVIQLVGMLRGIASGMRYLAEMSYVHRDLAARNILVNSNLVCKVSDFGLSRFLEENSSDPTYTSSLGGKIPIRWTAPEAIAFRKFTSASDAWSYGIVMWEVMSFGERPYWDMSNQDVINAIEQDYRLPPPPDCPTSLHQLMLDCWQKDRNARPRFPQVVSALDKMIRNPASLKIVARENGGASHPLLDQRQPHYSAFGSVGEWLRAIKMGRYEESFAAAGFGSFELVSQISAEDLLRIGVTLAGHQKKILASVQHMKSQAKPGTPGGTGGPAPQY
# Ecoli tolC: growth inhibitors of E. coli tolC mutant, primary screen, strain BW25113 ΔtolC::kan, 384-well; OD615; growth inhibition, % at 10 µM (by protocol); 2.2% of 65,000 active;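 active = growth inhibition at or above a cutoff equal to the mean over every tested compound plus 3 SD, cut at about 60% in these data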;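 note: growth measured after 20 h incubation at 37 °C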
#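 Test system: E. coli BW25113 ΔtolC::kan bacteria; incubation: 37 °C, 20 h exposure; medium: LB broth supplemented with 50 µg/mL kanamycin; read-out basis: percent growth inhibition; signal: A615 absorbance measurement; compound: 10 µM final, single dose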
# The depositor's hits bear a star; x = not tested or not shown. Compounds with a hit are over-represented: about 6% of the library has one in this group of screens. Cut-off read from the data, not from the text of the source, unless noted: active = inhibition above about 30%; inactive = the rest.
SMILES,PostGolgi ctrl,Ecoli WT expand,PostGolgi yeast,EphB4 antag,Ecoli tolC
CCS(=O)(=O)N1CCN(c2ccc([N+](=O)[O-])c(NC(C)c3ccccc3)c2)CC1 (centres undefined),44*,-13,10,-6,x
CNc1cc(C)nc(-n2nc(C)cc2C)n1,12,7,2,1,-6
CC(C)(C)C(=O)Nc1ccc(C(=O)NCc2cccnc2)cc1,6,1,-4,-2,x
CCc1c(C#N)c(SCc2c(C)noc2C)nc2c1C(=O)CC(C)(C)C2,x,x,x,x,63*
N#C/C(=N\Nc1cccc(Cl)c1)C(=O)c1ccccc1,84*,0,11,2,x
CCNCCNC(=O)c1c(O)c2ccccc2n(CC)c1=O,41*,9,0,-3,-10
O=C1CC(C(=O)Nc2nccs2)C(c2ccccc2)O1 (centres undefined),x,x,x,x,-4
Clc1ccc(OCc2nnc(SCc3nc4ccccc4[nH]3)n2Cc2ccco2)cc1,57*,-4,56*,8,54
CCOC(=O)C1CCN(c2c(N3CCN(c4ccccc4OC)CC3)c(=O)c2=O)CC1,-1,-1,2,x,4
CCOc1ccccc1NC(=O)CN(c1ccc(C)cc1)S(=O)(=O)c1c(C)noc1C,39*,-18,-2,-6,42
CC(C)c1nc2oc3c(NCC4CCCO4)ncnc3c2c2c1COC(C)(C)C2 (centres undefined),35*,-9,13,-6,x
Cc1cc(N2C(=O)CCC2=O)ccc1NC(=O)c1cccs1,4,2,4,3,x
Cc1ccc(NC(=O)c2cccc3c2C(=O)N(C2CCCCC2)C3)cc1,44*,-2,10,4,x
Cc1nc2ccccc2c(=O)n1NC(=O)Cc1ccc(Br)cc1,-1,7,-2,-6,x
CCc1nc(NCCN2CCOCC2)c(C#N)c2c1CCCC2,2,14,3,-9,5
CN(C)S(=O)(=O)Oc1ccsc1C(=O)Nc1cccc(Cl)c1Cl,32*,-12,-10,3,x
CCCCC(CC)C(=O)Nc1ccccc1C#N (centres undefined),17,3,-4,-7,-28
COc1ccccc1-c1cc(C(=O)NCc2ccccc2)no1,26,-10,9,3,80*
COc1ccc(N2CCN(C(CNC(=O)C3CCCCC3)c3cccnc3)CC2)cc1 (centres undefined),35*,2,3,4,-8
N#Cc1cc2c(nc1SCc1ccc(Cl)cc1)CCCC2,x,x,x,5,x
O=C(CSc1ccccc1)Nc1ccncc1,2,15,-1,-6,-2
CC(=O)c1cccc(NC(=O)Cc2ccc3c(c2)CCCC3)c1,6,-1,-11,0,x
O=C(N/N=C1\CCCc2ccccc21)c1ccccc1[N+](=O)[O-],x,x,x,1,x
Cn1c(NCc2ccco2)nc2c1c(=O)n(Cc1ccc(Br)cc1)c(=O)n2C,32*,0,-6,-4,7
COc1ccc(OC)c(NC(=O)CSc2nnc(C3CCCCC3)n2-c2ccccc2)c1,x,x,x,1,x
SMILES,PostGolgi ctrl,Ecoli WT expand,PostGolgi yeast,EphB4 antag,Ecoli tolC
CC(CCc1ccccc1)NC(=O)C1CCCN(c2nnc(-n3cccc3)s2)C1 (centres undefined),6,-3,6,3,2
Brc1cc(Br)c2nc(-c3cccs3)ccc2c1,13,-13,-7,-1,x
COc1ccc(-c2nn(-c3ccccc3)cc2/C=N/N2C(=O)CSC2=S)cc1,85*,-3,86*,3,x
Cc1cc(=O)[nH]c(N2CCN(Cc3ccccc3)CC2)n1,1,2,1,-10,-3
CCOC(=O)c1cn(CC)c2cc(N3CCOCC3)c(F)cc2c1=O,-2,22,4,11,100*
Cn1c(N)c(C(=O)NCc2ccccc2)sc1=S,25,11,-28,x,-3
O=C(CSc1ccc2nnc(-c3ccc(Cl)cc3)n2n1)N1CCc2ccccc21,-2,2,-9,-12,x
Cc1ccc(C)c(S(=O)(=O)NCc2ccc(C(=O)NCc3ccccn3)cc2)c1,-1,2,1,2,x
Cc1nn(Cc2ccccc2Cl)c2sc(C(=O)NCc3ccc4c(c3)OCO4)cc12,29,-22,-4,-3,x
Cc1c(N)cccc1-c1nc2ccccc2[nH]1,x,x,x,3,x

# Screening results: PubChem, several laboratories
